Experimental data: paper PMC4681656 (Organic & biomolecular chemistry, 2016)
Entries after “also recorded” stand apart in the source; their conditions may differ.

Key:
[1] = target: hERG potassium channel (Homo sapiens, UniProt Q12809); assay: [3H]-dofetilide binding assay with hERG-HEK293 cell membranes
[2] = test system: Par-4 secretion from mouse fibroblasts; format: cell-based; settings: for fold induction at 0.5 µM: Mus musculus, Fibroblast, 24 h, read-out: Ratio of Par-4 Secretion by Arylquin Relative to Vehicle
In short: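 Cells exposed to test compound for 24 h. Conditioned medium and lysates were analysed by quantitative Western blot for Par-4 and Col1A1, with Col1A1 used to normalise secreted Par-4. Experiments were run in triplicate; data are mean ± standard deviation of at least three experiments, with Student t test.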

[3] = target: vimentin rod domain (residues 99-411) (Homo sapiens, UniProt P08670); assay: Vimentin-arylquin binding assay by intrinsic arylquin fluorescence; settings: fluorescence titration
Chain of vimentin rod domain (residues 99-411) (P08670 99-411): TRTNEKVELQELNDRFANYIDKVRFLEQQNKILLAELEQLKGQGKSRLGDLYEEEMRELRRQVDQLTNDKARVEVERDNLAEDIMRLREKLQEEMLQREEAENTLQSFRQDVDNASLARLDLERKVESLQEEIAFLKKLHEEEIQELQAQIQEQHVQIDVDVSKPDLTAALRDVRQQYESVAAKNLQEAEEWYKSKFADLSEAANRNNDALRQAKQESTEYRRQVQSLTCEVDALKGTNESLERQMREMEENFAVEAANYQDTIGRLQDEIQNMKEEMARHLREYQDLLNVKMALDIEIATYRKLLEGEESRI

Chain of hERG potassium channel (Q12809 whole entry): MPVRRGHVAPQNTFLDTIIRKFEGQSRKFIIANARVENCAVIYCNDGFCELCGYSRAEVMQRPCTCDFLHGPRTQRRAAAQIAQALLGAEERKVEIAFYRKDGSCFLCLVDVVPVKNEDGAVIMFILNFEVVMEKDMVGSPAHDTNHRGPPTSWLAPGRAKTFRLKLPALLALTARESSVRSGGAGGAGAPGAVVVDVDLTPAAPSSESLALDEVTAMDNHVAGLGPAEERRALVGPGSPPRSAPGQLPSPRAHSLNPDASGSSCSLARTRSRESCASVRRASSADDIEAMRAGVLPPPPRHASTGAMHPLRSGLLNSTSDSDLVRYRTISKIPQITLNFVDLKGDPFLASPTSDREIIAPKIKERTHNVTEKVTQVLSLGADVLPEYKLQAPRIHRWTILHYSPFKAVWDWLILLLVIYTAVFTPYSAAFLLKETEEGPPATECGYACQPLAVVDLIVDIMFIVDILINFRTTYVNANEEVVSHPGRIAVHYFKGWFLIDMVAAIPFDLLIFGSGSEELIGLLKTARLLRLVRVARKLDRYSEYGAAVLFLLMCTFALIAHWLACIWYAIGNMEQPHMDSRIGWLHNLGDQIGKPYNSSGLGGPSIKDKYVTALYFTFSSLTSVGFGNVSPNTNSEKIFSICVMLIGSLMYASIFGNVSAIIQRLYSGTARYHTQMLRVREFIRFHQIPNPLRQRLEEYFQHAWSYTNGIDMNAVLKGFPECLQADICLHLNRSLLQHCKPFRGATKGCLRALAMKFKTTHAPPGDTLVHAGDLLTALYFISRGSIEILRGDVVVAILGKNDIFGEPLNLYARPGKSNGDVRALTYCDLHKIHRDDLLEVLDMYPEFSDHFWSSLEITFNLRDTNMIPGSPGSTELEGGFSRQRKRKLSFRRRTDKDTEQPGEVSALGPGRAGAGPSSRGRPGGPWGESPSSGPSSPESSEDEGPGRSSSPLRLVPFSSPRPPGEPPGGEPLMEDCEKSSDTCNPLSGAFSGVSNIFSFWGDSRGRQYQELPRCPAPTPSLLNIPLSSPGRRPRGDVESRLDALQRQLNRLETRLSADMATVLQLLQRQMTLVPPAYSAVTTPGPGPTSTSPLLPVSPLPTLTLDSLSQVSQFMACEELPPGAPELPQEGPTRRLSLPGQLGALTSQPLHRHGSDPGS

Compound | IC50 [1] [µM] | Par-4 secretion activity (in words) [2] | fold induction at 0.5 µM [2] | also measured
CN(C)c1ccc2cc(-c3ccc(F)cc3)c(N)nc2c1 [1f, 3-(4-Fluorophenyl)-N^7,N^7-dimethylquinoline-2,7-diamine] | 30.2 ± 10.3 | – | – | –
CN1CCN(c2nc3cc(N(C)C)ccc3cc2-c2ccccc2F)CC1 [compound 11, 3-(2-Fluorophenyl)-N,N-dimethyl-2-(4-methylpiperazin-1-yl)quinolin-7-amine] | – | high levels of Par-4 secretion | – | –
Nc1nc2ccc(Cl)cc2cc1-c1ccccc1F [compound 16, 6-Chloro-3-(2-fluorophenyl)quinolin-2-amine] | – | equipotent to 1a | – | –
Nc1nc2ccccc2cc1-c1ccccc1F [compound 12, 3-(2-Fluorophenyl)quinolin-2-amine] | 14.6 ± 5.82 | high levels of Par-4 secretion | 2.8 | –
CN(C)c1ccc2cc(-c3c(F)cccc3Cl)c(N)nc2c1 [1n, 3-(2-Chloro-6-fluorophenyl)-N^7,N^7-dimethylquinoline-2,7-diamine] | – | – | 2.4 | –
Nc1nc2cccc(F)c2cc1-c1ccccc1F [compound 13, 5-Fluoro-3-(2-fluorophenyl)quinolin-2-amine] | – | equipotent to 1a | – | –
CN(C)c1ccc2cc(-c3c(Cl)cccc3Cl)c(N)nc2c1 [1o, 3-(2,6-Dichlorophenyl)-N^7,N^7-dimethylquinoline-2,7-diamine] | – | – | 2.4 | –
CN(C)c1ccc2cc(-c3ccccc3F)c(N)nc2c1 [1a, 3-(2-Fluorophenyl)-N^7,N^7-dimethylquinoline-2,7-diamine] | – | – | – | Stoichiometry at saturation [3]: 3-4 molecules per monomer of the rod domain
Nc1nc2cc(Cl)ccc2cc1-c1ccccc1F [compound 17, 7-Chloro-3-(2-fluorophenyl)quinolin-2-amine] | – | did not induce Par-4 secretion | – | Binding to vimentin rod domain (in words) ([3]; arylquin at 1 μM): did not bind the vimentin rod domain to a measurable extent; also recorded: fluorescence signal did not change in the titration
CN(C)c1ccc2cc3c(nc(N)c4ccccc43)nc2c1 [compound 5, N^9,N^9-Dimethyldibenzo[b,f][1,8]naphthyridine-5,9-diamine] | – | inactive | – | –
CN(C)c1ccc2cc(-c3cccc(F)c3)c(N)nc2c1 [1d, 3-(3-Fluorophenyl)-N^7,N^7-dimethylquinoline-2,7-diamine] | 1.59 ± 0.39 | – | – | –
CN(C)c1ccc2cc(-c3ccccc3F)c(N3CCOCC3)nc2c1 [compound 10, 3-(2-Fluorophenyl)-N,N-dimethyl-2-morpholinoquinolin-7-amine] | 23.3 ± 3.05 | – | 1.8 | –
CN(C)c1ccc2cc3c(nc2c1)[nH]c(=O)c1ccccc13 [compound 6, 9-(N,N-Dimethylamino)dibenzo[b,f][1,8]naphthyridin-5(6H)-one] | – | inactive | – | –
CN(C)c1ccc2cc(-c3ccccc3F)c(=O)[nH]c2c1 [compound 2, 7-(N,N-Dimethylamino)-3-(2-fluorophenyl)quinolin-2(1H)-one] | > 100 | – | 1.1 | –
CN(C)c1ccc2cc(-c3ccccc3F)c(=S)[nH]c2c1 [compound 7, 7-(N,N-Dimethylamino)-3-(2-fluorophenyl)quinoline-2(1H)-thione] | > 100 | – | 1.7 | –
COc1ccccc1-c1cc2ccc(N(C)C)cc2nc1N [1r, 3-(2-Methoxyphenyl)-N^7,N^7-dimethylquinoline-2,7-diamine] | – | – | 1.7 | –
